Test results: ChEMBL document CHEMBL3997832, “Development of MBRI-001, a deuterium-substituted plinabulin derivative as a potent anti-cancer agent” (Bioorg Med Chem Lett, 2017)

Assays:
NCI-H460 [1] = experiment: Antitumor activity against human NCI-H460 cells xenografted in nude mouse assessed as tumor growth inhibition at 10 mg/kg, iv administered every 2 days for 21 days relative to vehicle-treated control; format: functional; settings: read-out: TGI
How it was run: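 Nude mice bearing human NCI-H460 lung carcinoma xenografts, dosed by intravenous injection every two days for 21 consecutive days (legend states Q3D7), alongside vehicle controls. Tumor volumes were followed over the dosing period. At the end, tumors were excised and weighed, and inhibitory rates were calculated relative to vehicle. Data given as mean ± SD.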

Mus musculus [2] = experiment: Toxicity in nude mouse xenografted with human NCI-H460 cells assessed as decrease in body weight at 10 mg/kg, iv administered every 2 days for 21 days; format: organism-based; set-up: scale not given: the % may be the effect or the level left; settings: in vivo
How it was run: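 NCI-H460 lung carcinoma xenografts in nude mice, with intravenous injection every two days over 21 consecutive days (legend: Q3D7). Body weights were recorded across the administration period as a toxicity read-out. Data given as mean ± SD.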

[3] = Metabolic stability in rat plasma assessed as esterase-mediated amide bond hydrolysis at 1 uM measured up to 100 mins by LC-MS/MS analysis; format: ADME; settings: isolated protein
[4] = Metabolic stability in rat liver microsomes assessed as esterase-mediated amide bond hydrolysis at 2 uM measured up to 150 mins by LC-MS/MS analysis; format: ADME; settings: 2.5 h
[5] = Elimination rate constant in Wistar rat at 5 mg/kg, iv; format: ADME, organism-based; settings: in vivo
How it was run: (§1)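 Wistar rats, single intravenous dose of 5 mg·kg⁻¹, n=5; plasma concentration–time profile sampled, mean ± SD. Parameters (ke, t1/2, Tmax, Cmax, AUClast, AUC0–∞, Vz, CL, MRT) derived from the plasma curve.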

[6] = Half life in Wistar rat at 5 mg/kg, iv; format: ADME, organism-based; settings: in vivo; how it was run: as §1
[7] = Tmax in Wistar rat at 5 mg/kg, iv; format: ADME, organism-based; settings: in vivo; how it was run: as §1
[8] = Cmax in Wistar rat at 5 mg/kg, iv; format: ADME, organism-based; set-up: dose 5 mg/kg, route intravenous; settings: in vivo; how it was run: as §1
[9] = AUClast in Wistar rat at 5 mg/kg, iv; format: ADME, organism-based; set-up: dose 5 mg/kg, route intravenous, time 0 - last; settings: in vivo; how it was run: as §1
[10] = Observed AUC (0 to infinity) in Wistar rat at 5 mg/kg, iv; format: ADME, organism-based; set-up: dose 5 mg/kg, time infinity, route intravenous; settings: in vivo; how it was run: as §1
[11] = Observed apparent volume of distribution in Wistar rat at 5 mg/kg, iv; format: ADME, organism-based; settings: in vivo, read-out: Vz; how it was run: as §1
[12] = Observed clearance in Wistar rat at 5 mg/kg, iv; format: ADME, organism-based; settings: in vivo; how it was run: as §1
[13] = MRTlast in Wistar rat at 5 mg/kg, iv; format: ADME, organism-based; settings: in vivo; how it was run: as §1
NCI-H460 [14] = experiment: Cytotoxicity against human NCI-H460 cells assessed as decrease in cell viability after 72 hrs by MTT assay; format: functional, cell-based; settings: NCI-H460, 72 h
NCI-H446 = experiment: Cytotoxicity against human NCI-H446 cells assessed as decrease in cell viability after 72 hrs by MTT assay; format: functional, cell-based; settings: NCI-H446, 72 h
Jurkat = experiment: Cytotoxicity against human Jurkat cells assessed as decrease in cell viability after 72 hrs by MTT assay; format: functional, cell-based
NCI-H460 [15] = experiment: Antitumor activity against human NCI-H460 cells xenografted in iv dosed nude mouse assessed as tumor growth inhibition administered every 2 days for 21 days; format: functional, organism-based; settings: tested as the 2H-labelled form
How it was run: (§2)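 NCI-H460 xenografts in nude mice, dosed intravenously at 3, 6 or 12 mg/kg every two days for 21 consecutive days (Q3D7); docetaxel 10 mg/kg as positive control. Tumor volumes followed, tumors excised and weighed at end of dosing; inhibitory rate calculated versus vehicle group; mean ± SD.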

NCI-H460 [16] = experiment: Antitumor activity against human NCI-H460 cells xenografted in nude mouse assessed as tumor growth inhibition at 3 mg/kg, iv administered every 2 days for 21 days relative to vehicle-treated control; format: functional; settings: read-out: TGI; how it was run: as §2
NCI-H460 [17] = experiment: Antitumor activity against human NCI-H460 cells xenografted in nude mouse assessed as tumor growth inhibition at 6 mg/kg, iv administered every 2 days for 21 days relative to vehicle-treated control; format: functional; settings: read-out: TGI; how it was run: as §2
NCI-H460 [18] = experiment: Antitumor activity against human NCI-H460 cells xenografted in nude mouse assessed as tumor growth inhibition at 12 mg/kg, iv administered every 2 days for 21 days relative to vehicle-treated control; format: functional; settings: read-out: TGI; how it was run: as §2
[19] = Drug uptake in tumor of nude mouse xenografted with human NCI-H460 cells at 3 mg/kg, iv administered every 2 days for 21 days; format: ADME, organism-based, Neoplasm; settings: read-out: Drug uptake
How it was run: (§3)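 Nude mice bearing NCI-H460 xenografts given compound intravenously at 3, 6 or 12 mg/kg every two days for 21 days. Concentration in excised tumor tissue measured at end of treatment, expressed as ng/g.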

[20] = Drug uptake in tumor of nude mouse xenografted with human NCI-H460 cells at 6 mg/kg, iv administered every 2 days for 21 days; format: ADME, organism-based, Neoplasm; settings: read-out: Drug uptake; how it was run: as §3
[21] = Drug uptake in tumor of nude mouse xenografted with human NCI-H460 cells at 12 mg/kg, iv administered every 2 days for 21 days; format: ADME, organism-based, Neoplasm; settings: read-out: Drug uptake; how it was run: as §3
Mus musculus [22] = experiment: Toxicity in nude mouse xenografted with human NCI-H460 cells assessed as decrease in body weight at 3 to 12 mg/kg, iv administered every 2 days for 21 days; format: organism-based; settings: in vivo
How it was run: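 Nude mice bearing NCI-H460 xenografts dosed intravenously at 3, 6 or 12 mg/kg every two days for 21 days (Q3D7). Body weights recorded over the dosing period; mean ± SD.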

SMILES | Stability [3] | Stability [4] | k el [5] [s⁻¹] | half-life [6] [min] | Tmax [7] [min] | Cmax [8] [ng/mL] | AUC(0-t) [9] [ng·h/mL] | AUC(0-inf) [10] [ng·h/mL] | Vd [11] [L/kg] | clearance [12] [mL/min/kg] | MRT last [13] [min] | IC50 (NCI-H460 [14]) [nM] | IC50 (NCI-H446) [nM] | IC50 (Jurkat) [nM] | also measured
CC(=O)O[C@@]12CO[C@@H]1C[C@H](O)[C@@]1(C)C(=O)[C@H](O)C3=C(C)[C@@H](OC(=O)[C@H](O)[C@@H](NC(=O)OC(C)(C)C)c4ccccc4)C[C@@](O)([C@@H](OC(=O)c4ccccc4)[C@H]21)C3(C)C [DOCETAXEL ANHYDROUS] |  |  |  |  |  |  |  |  |  |  |  |  |  |  | inhibition in vivo at 10 mg/kg (NCI-H460 [1]): 40%; Activity (Mus musculus [2]): 18.3%
CC(C)(C)c1[nH]cnc1/C=c1\[nH]c(=O)/c(=C/c2ccccc2)[nH]c1=O [PLINABULIN] | Stable | Stable | 0.000189 | 67.8 | 1.2 | 5040 | 721 | 723 | 11.4 | 121 | 30 | 33.9 | 44.2 | 3.3 | TGI (NCI-H460 [15]): Dose-dependent effect
[2H]/C(c1nc[nH]c1C(C)(C)C)=c1/[nH]c(=O)/c(=C/c2ccccc2)[nH]c1=O | Stable | Stable | 0.000139 | 88.2 | 1.2 | 7280 | 1520 | 1520 | 7.72 | 58.8 | 101 | 33.2 | 22 | 4.3 | inhibition in vivo at 3 mg/kg (NCI-H460 [16]): 28.8%; inhibition in vivo at 6 mg/kg (NCI-H460 [17]): 44.8%; inhibition in vivo at 12 mg/kg (NCI-H460 [18]): 48%; concentration at 21 days [19]: 316 ng/g; concentration at 21 days [20]: 809 ng/g; concentration at 21 days [21]: 2490 ng/g; Activity (Mus musculus [22]): Non-Toxic
